# Test results taken from ChEMBL document CHEMBL4402582, “Garcinoic Acid Is a Natural and Selective Agonist of Pregnane X Receptor” (J Med Chem, 2020).
# Activity calls are given as the source filed them. The rule behind the calls is not given here.
# Columns and labels:
# [1] = target: T1, Nuclear receptor subfamily 1 group I member 2 (Homo sapiens, UniProt O75469); assay: Agonist activity at His-tagged PXR-LBD/SRC-1p (unknown origin) expressed in Escherichia coli BL21(DE3) by coactivator recruitment based Alpha-screen assay; details: read-out: EC50
# T1 sequence (O75469 whole entry): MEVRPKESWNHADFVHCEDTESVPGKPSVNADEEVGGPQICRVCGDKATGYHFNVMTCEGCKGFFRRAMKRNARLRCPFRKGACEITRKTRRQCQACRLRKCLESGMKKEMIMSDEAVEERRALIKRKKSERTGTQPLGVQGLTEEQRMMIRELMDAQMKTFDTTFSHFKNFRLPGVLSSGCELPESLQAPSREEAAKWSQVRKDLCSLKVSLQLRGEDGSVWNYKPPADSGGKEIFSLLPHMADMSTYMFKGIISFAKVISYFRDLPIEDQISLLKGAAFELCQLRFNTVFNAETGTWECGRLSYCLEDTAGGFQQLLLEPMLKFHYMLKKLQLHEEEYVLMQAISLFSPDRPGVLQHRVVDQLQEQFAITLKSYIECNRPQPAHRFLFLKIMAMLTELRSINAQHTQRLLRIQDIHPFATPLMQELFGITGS
# [2] = target: T1, Nuclear receptor subfamily 1 group I member 2; assay: Agonist activity at PXR in human HepG2 cells transfected with PXR siRNA at 10 to 50 uM incubated for 24 hrs; type: cell-based; details: hepg2, 24 h
# Method in brief: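 HepG2 cells reverse-transfected with PXR siRNA using lipofectamine RNAiMAX; after 24 h silencing, treated with compound for a further 24 h. PXR and CYP3A4 transcription responses measured.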
# [3] = target: T1, Nuclear receptor subfamily 1 group I member 2; assay: Agonist activity at PXR in human HepG2 cells assessed as increase in MDR1 mRNA expression at 1 to 50 uM incubated for 24 hrs; type: cell-based; details: hepg2, 24 h
# Method in brief: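 HepG2 cells exposed to 1–50 μM. MDR1 mRNA measured after RNA extraction and cDNA synthesis.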
# [4] = target: T1, Nuclear receptor subfamily 1 group I member 2; assay: Agonist activity at PXR in human HepaRG cells assessed as increase in PXR protein expression at 1 to 25 uM incubated for 24 hrs by immunoblot analysis; type: cell-based
# [5] = target: T1, Nuclear receptor subfamily 1 group I member 2; assay: Agonist activity at PXR in human HepaRG cells assessed as increase in CYP3A4 protein expression at 1 to 25 uM incubated for 24 hrs by immunoblot analysis; type: cell-based
# [6] = target: T1, Nuclear receptor subfamily 1 group I member 2; assay: Agonist activity at PXR in human HepG2 cells assessed as stimulation of CYP450-mediated alpha-tocopherol metabolites production at 25 uM; type: cell-based; details: hepg2, 25 µM
# [7] = target: T1, Nuclear receptor subfamily 1 group I member 2; assay: Agonist activity at PXR in human HT29 cells assessed as increase in PXR protein expression at 1 to 25 uM incubated for 24 hrs by immunoblot analysis; type: cell-based
# [8] = target: T1, Nuclear receptor subfamily 1 group I member 2; assay: Agonist activity at PXR in human HT29-MTX cells assessed as increase in PXR protein expression at 1 to 25 uM incubated for 24 hrs by immunoblot analysis; type: cell-based
# [9] = Toxicity in C57BL/6 mouse assessed as mortality at 100 mg dosed as oral gavage as single bolus and measured after 24 hrs relative to control; type: organism-based; details: in vivo, read-out: Activity
# Method in brief: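 Male C57BL/6 wild-type mice aged 6–7 weeks, 3 per group. Single bolus by oral gavage in an olive-oil vehicle, with vehicle-only controls and dose groups of 5, 10, 25, 50 and 100 mg. Animals were checked 24 h after dosing by gross appearance and behaviour, then killed, and liver and main organs were examined post-mortem.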
# [10] = Toxicity in C57BL/6 mouse assessed as effect on animal behavior at <=25 mg dosed as oral gavage as single bolus and measured after 24 hrs relative to control; type: organism-based; details: in vivo
# Method in brief: (§1)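 Male C57BL/6 mice, 6–7 weeks old, three per group. Single oral gavage bolus of 5, 10, 25, 50 or 100 mg in olive oil vehicle. Observed at 24 h for mortality, gross appearance and behavior, then post-mortem examination of liver and main organs.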
# [11] = Toxicity in C57BL/6 mouse assessed as induction of liver damage at <=25 mg dosed as oral gavage as single bolus and measured after 24 hrs relative to control; type: organism-based; details: in vivo; method in brief: as §1
# Mus musculus [12] = assay: Induction of PXR mRNA expression in C57BL/6 mouse intestine at 5 to 25 mg dosed as oral gavage as single bolus and measured after 24 hrs relative to control; type: functional, organism-based
# Method in brief: (§2)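 Male C57BL/6 mice, 6–7 weeks old, three per group. Single oral gavage bolus of 5, 10 or 25 mg in olive oil vehicle; vehicle-only controls. Killed at 24 h. Tissue PXR mRNA measured; PXR, CYP3A11 and MDR1 protein measured by immunoblot.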
# Mus musculus [13] = assay: Induction of PXR-dependent CYP3A11 protein expression in C57BL/6 mouse intestine at 5 to 25 mg dosed as oral gavage as single bolus and measured after 24 hrs relative to control; type: functional, organism-based; method in brief: as §2
# Mus musculus [14] = assay: Induction of PXR-dependent CYP3A11 protein expression in C57BL/6 mouse liver at 5 to 25 mg dosed as oral gavage as single bolus and measured after 24 hrs relative to control; type: functional, organism-based; method in brief: as §2
# Mus musculus [15] = assay: Induction of PXR protein expression in C57BL/6 mouse hepatic parenchyma assessed as induction of localization of PXR protein at sinusoidal endothelial cells at 5 to 25 mg dosed as oral gavage as single bolus and measured after 24 hrs by IHC analysis relative to control; type: functional, organism-based
# Method in brief: (§3)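 Male C57BL/6 mice, 6–7 weeks old, three per group. Single oral gavage bolus (5–25 mg) in olive oil; vehicle controls; killed at 24 h. Liver and gut formalin-fixed, paraffin-embedded; 4 μm sections stained with H&E. PXR IHC with polyclonal antibody at 1:200 on an automated stainer with polymer detection.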
# Mus musculus [16] = assay: Induction of PXR protein expression in C57BL/6 mouse hepatic parenchyma assessed as induction of localization of PXR protein at hepatocytes around centro-lobular veins at 25 mg dosed as oral gavage as single bolus and measured after 24 hrs by IHC analysis relative to control; type: functional, organism-based; method in brief: as §3
# Mus musculus [17] = assay: Induction of PXR protein expression in C57BL/6 mouse hepatic parenchyma assessed as induction of localization of PXR protein at hepatocytes around lobular midzonal area at 25 mg dosed as oral gavage as single bolus and measured after 24 hrs by IHC analysis relative to control; type: functional, organism-based; method in brief: as §3
# Mus musculus [18] = assay: Induction of PXR protein expression in C57BL/6 mouse intestine assessed as induction of localization of PXR protein at villous epithelium at 5 to 25 mg dosed as oral gavage as single bolus and measured after 24 hrs by IHC analysis relative to control; type: functional, organism-based; method in brief: as §3
# Mus musculus [19] = assay: Induction of PXR protein expression in C57BL/6 mouse intestine assessed as induction of localization of PXR protein at glandular epithelium of crypts at base of mucosa epithelium at 5 to 25 mg dosed as oral gavage as single bolus and measured after 24 hrs by IHC analysis relative to control; type: functional, organism-based; method in brief: as §3
# Mus musculus [20] = assay: Induction of PXR protein expression in C57BL/6 mouse intestine assessed as induction of localization of PXR protein at brush border of enterocytes at 10 mg dosed as oral gavage as single bolus and measured after 24 hrs by IHC analysis relative to control; type: functional, organism-based; method in brief: as §3
# [21] = target: T1, Nuclear receptor subfamily 1 group I member 2; assay: Agonist activity at PXR in human HepG2 cells assessed as increase in CYP3A4 mRNA expression at 1 to 25 uM incubated for 24 hrs; details: hepg2, 24 h
compound,measurement,setting,value
C/C(=C\CC/C(C)=C/CC[C@]1(C)CCc2cc(O)cc(C)c2O1)CC/C=C(\C)C(=O)O,EC50,[1],1300 nM
same,Activity,[2],Not Active
same,Activity,[3],Dose-dependent effect
same,Activity,[4],Active
same,Activity,[5],Active
same,Activity,[6],Active
same,Activity,[7],Active
same,Activity,[8],Active
same,mortality at 24 h,[9],100%
same,Activity,[10],Non-Toxic
same,Activity,[11],Non-Toxic
same,Activity,Mus musculus [12],Dose-dependent effect
same,Activity,Mus musculus [13],Active
same,Activity,Mus musculus [14],Active
same,Activity,Mus musculus [15],Active
same,Activity,Mus musculus [16],Active
same,Activity,Mus musculus [17],Active
same,Activity,Mus musculus [18],Active
same,Activity,Mus musculus [19],Active
same,Activity,Mus musculus [20],Active
same,Activity,[21],Dose-dependent effect
